The source made the active and inactive calls. No cut-off for these calls is given here.
Key:
HL-60 [1] = experiment: Induction of cytochrome-c release in human HL60 cells at 30 uM incubated for 24 hrs by immunoblotting method; format: functional, cell-based
In short: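 HL-60 cells treated 24 h with 30 µM compound. Cytosolic extracts immunoblotted for cytochrome c released from mitochondria. β-Actin used as loading control.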

HL-60 [2] = experiment: Induction of apoptosis in human HL60 cells assessed as hypodiploid cells level incubated for 24 hrs in presence of 10 uM JNK/SAPK inhibitor SP600125 by flow cytometry; format: functional, cell-based
In short: (§1)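 HL-60 cells preincubated 1 h with PD98059 (10 µM), SP600125 (10 µM) or SB203580 (2 µM), then treated with compound. Hypodiploid (apoptotic) cells quantified by flow cytometry of propidium iodide-stained nuclei. Three independent experiments, each in triplicate.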

HL-60 [3] = experiment: Induction of apoptosis in human HL60 cells assessed as hypodiploid cells level at 30 uM incubated for 24 hrs in presence of caspase-9 inhibitor z-LEHD-fmk by flow cytometry; format: functional, cell-based
In short: (§2)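 HL-60 cells given 30 µM compound for 24 h, alone or with z-VAD-fmk (100 µM), z-DEVD-fmk, z-IETD-fmk or z-LEHD-fmk (each 50 µM). Propidium iodide staining, hypodiploid cells quantified by flow cytometry. Three independent experiments, each in triplicate.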

[4] = target: T1, MAP kinase p38 (Homo sapiens) (UniProt O15264+Q15759+Q16539+P53778); experiment: Induction of p38MAPK phosphorylation in human HL60 cells after 2 hrs by Western blotting; format: cell-based; details: HL-60
In short: (§3)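 HL-60 cells (1 × 10⁶/mL) treated with compound (10–30 µM) for various times. Where used, PD98059 (10 µM) was added 1 h beforehand. Lysates run on 10% SDS-PAGE and immunoblotted for phosphorylated ERK 1/2, JNK/SAPK or p38MAPK. Blots stripped and reprobed for the total kinase as loading control.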

HL-60 [5] = experiment: Cell cycle arrest in human HL60 cells assessed as accumulation at G2/M phase at 30 uM incubated for 24 hrs by flow cytometry (reference value: 33.2 +/- 2.1%); format: functional
[6] = target: T2, Mitogen-activated protein kinase; ERK1/ERK2 (Homo sapiens) (UniProt P27361+P28482); experiment: Induction of ERK1/2 phosphorylation in human HL60 cells after 6 hrs by Western blotting; format: cell-based; details: HL-60; in short: as §3
T2 sequence (P27361 whole entry, looked up): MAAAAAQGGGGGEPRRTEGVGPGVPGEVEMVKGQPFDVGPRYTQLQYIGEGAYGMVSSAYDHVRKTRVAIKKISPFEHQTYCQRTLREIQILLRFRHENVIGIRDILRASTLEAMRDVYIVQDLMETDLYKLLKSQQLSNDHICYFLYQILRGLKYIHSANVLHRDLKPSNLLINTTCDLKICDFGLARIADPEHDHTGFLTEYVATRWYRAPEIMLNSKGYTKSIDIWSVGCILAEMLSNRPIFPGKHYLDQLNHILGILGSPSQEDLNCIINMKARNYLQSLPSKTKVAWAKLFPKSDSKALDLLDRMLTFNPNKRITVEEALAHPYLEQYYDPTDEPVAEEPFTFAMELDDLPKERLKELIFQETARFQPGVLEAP
T2 sequence (P28482 whole entry, looked up): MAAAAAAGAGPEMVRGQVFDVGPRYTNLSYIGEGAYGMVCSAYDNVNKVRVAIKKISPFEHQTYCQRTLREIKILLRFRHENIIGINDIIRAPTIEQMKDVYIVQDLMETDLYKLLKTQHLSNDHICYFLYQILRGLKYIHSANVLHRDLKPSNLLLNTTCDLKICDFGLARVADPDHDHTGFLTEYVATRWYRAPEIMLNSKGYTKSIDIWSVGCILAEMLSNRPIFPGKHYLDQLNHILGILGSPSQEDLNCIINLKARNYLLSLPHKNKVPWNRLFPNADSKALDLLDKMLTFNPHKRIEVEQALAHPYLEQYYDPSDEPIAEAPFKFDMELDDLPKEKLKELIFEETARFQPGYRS

[7] = target: T3, c-Jun N-terminal kinase, JNK (Homo sapiens) (UniProt P45983+P53779+P45984); experiment: Induction of JNK/SAPK phosphorylation in human HL60 cells after 30 mins by Western blotting; format: cell-based; details: HL-60; in short: as §3
HL-60 [8] = experiment: Induction of DNA fragmentation in human HL60 cells at 10 uM incubated for 24 hrs by agarose gel electrophoresis; format: functional, cell-based
In short: (§4)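 HL-60 cells treated with the indicated concentrations. Genomic DNA extracted, run on agarose gel and visualised under UV after ethidium bromide staining, looking for internucleosomal fragmentation.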

HL-60 [9] = experiment: Induction of DNA fragmentation in human HL60 cells at 30 uM incubated for 24 hrs by agarose gel electrophoresis; format: functional, cell-based; in short: as §4
[10] = target: T1, MAP kinase p38 (Homo sapiens); experiment: Induction of p38MAPK phosphorylation in human HL60 cells after 30 mins by Western blotting; format: cell-based; details: HL-60; in short: as §3
HL-60 [11] = experiment: Cell cycle arrest in human HL60 cells assessed as accumulation at subG1 phase at 30 uM incubated for 24 hrs by flow cytometry (reference value: 2.3 +/- 0.5%); format: functional
HL-60 [12] = experiment: Cytotoxicity against human HL60 cells after 72 hrs by MTT assay; format: functional, cell-based; details: HL-60, 72 h
In short: (§5)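 MTT colorimetric assay on HL-60 and HL-60/MX1 cells (RPMI 1640, 10% heat-inactivated FBS), 72 h exposure, absorbance 570 nm. IC50 obtained graphically by curve fitting. Means ± S.E. of three independent experiments, each in triplicate.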

HL-60 [13] = experiment: Cell cycle arrest in human HL60 cells assessed as accumulation at G1 phase at 10 uM incubated for 24 hrs by flow cytometry (reference value: 48 +/- 1.6%); format: functional
HL-60 [14] = experiment: Induction of apoptosis in human HL60 cells assessed as hypodiploid cells level at 30 uM incubated for 24 hrs in presence of caspase inhibitor z-VAD-fmk by flow cytometry; format: functional, cell-based; in short: as §2
HL-60 [15] = experiment: Induction of apoptosis in human HL60 cells assessed as changes in nuclear morphology at 30 uM incubated for 24 hrs by fluorescence microscopy (reference value: 4.9 +/- 1.0%)
[16] = target: T2, Mitogen-activated protein kinase; ERK1/ERK2 (Homo sapiens); experiment: Induction of ERK1/2 phosphorylation in human HL60 cells after 30 mins in presence of 10 uM MEK1/2 inhibitor PD98059 by Western blotting; format: cell-based; details: HL-60; in short: as §3
HL-60 [17] = experiment: Increase in apoptosis in human HL60 cells assessed as hypodiploid cells level incubated for 24 hrs in presence of 10 uM MEK1/2 inhibitor PD98059 by flow cytometry (reference value: 16%); format: functional; in short: as §1
HL-60 [18] = experiment: Induction of p21'Cip1 protein expression in human HL60 cells at 30 uM incubated for 24 hrs by Western blotting method; format: functional, cell-based
In short: (§6)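 HL-60 cells (1 × 10⁶/mL) exposed to compound, harvested at 24 h. Lysed in Tris-HCl pH 7.4/Triton X-100 buffer with phosphatase and protease inhibitors, 15 min at 4 °C. Equal protein run on SDS-PAGE (7.5% PARP, 12.5% caspases) and immunoblotted on PVDF. β-Actin used as loading control.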

HL-60 [19] = experiment: Induction of procaspase-3 processing in human HL60 cells at 30 uM incubated for 24 hrs by immunoblotting method; format: functional, cell-based; in short: as §6
HL-60 [20] = experiment: Cell cycle arrest in human HL60 cells assessed as accumulation at S phase at 10 uM incubated for 24 hrs by flow cytometry (reference value: 16.7 +/- 0.5%); format: functional
HL-60 [21] = experiment: Induction of apoptosis in human HL60 cells assessed as hypodiploid cells level at 30 uM incubated for 24 hrs in presence of caspase-8 inhibitor z-IETD-fmk by flow cytometry; format: functional, cell-based; in short: as §2
HL-60 [22] = experiment: Cell cycle arrest in human HL60 cells assessed as accumulation at G2/M phase at 10 uM incubated for 24 hrs by flow cytometry (reference value: 33.2 +/- 2.1%); format: functional
HL-60 [23] = experiment: Induction of apoptosis in human HL60 cells assessed as hypodiploid cells level incubated for 24 hrs in presence of 2 uM p38MAPK inhibitor SB203580 by flow cytometry; format: functional, cell-based; in short: as §1
[24] = target: T2, Mitogen-activated protein kinase; ERK1/ERK2 (Homo sapiens); experiment: Induction of ERK1/2 phosphorylation in human HL60 cells after 30 mins by Western blotting; format: cell-based; details: HL-60; in short: as §3
HL-60 [25] = experiment: Induction of caspase activation in human HL60 cells assessed as increase in PARP cleavage at 30 uM incubated for 24 hrs by immunoblotting method; format: functional, cell-based; in short: as §6
[26] = target: T3, c-Jun N-terminal kinase, JNK (Homo sapiens); experiment: Induction of JNK/SAPK phosphorylation in human HL60 cells after 6 hrs by Western blotting; format: cell-based; details: HL-60; in short: as §3
HL-60 [27] = experiment: Induction of cyclin D1 protein expression in human HL60 cells at 30 uM incubated for 24 hrs by Western blotting method; format: functional, cell-based; in short: as §6
PBMC [28] = experiment: Cytotoxicity against human fresh PBMCs up to 30 uM; format: cell-based
In short: (§7)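 HL-60 cells, quiescent (fresh) PBMC and phytohemagglutinin-activated healthy human PBMC cultured 48 h over a concentration range of compound. Proliferation measured. Means ± SE of two independent experiments, each in triplicate.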

HL-60 [29] = experiment: Cell cycle arrest in human HL60 cells assessed as accumulation at subG1 phase at 10 uM incubated for 24 hrs by flow cytometry (reference value: 2.3 +/- 0.5%); format: functional
[30] = Cytotoxicity against human HL60/MX1 cells after 72 hrs by MTT assay; format: functional, cell-based; details: HL60/MX1, 72 h; in short: as §5
HL-60 [31] = experiment: Induction of apoptosis in human HL60 cells assessed as hypodiploid cells level at 30 uM incubated for 24 hrs in presence of caspase-3 and -7 inhibitor z-DEVD-fmk by flow cytometry; format: functional, cell-based; in short: as §2
HL-60 [32] = experiment: Induction of procaspase-6 processing in human HL60 cells at 30 uM incubated for 24 hrs by immunoblotting method; format: functional, cell-based; in short: as §6
HL-60 [33] = experiment: Induction of apoptosis in human HL60 cells assessed as incidence of condensed and fragmented chromatin at 30 uM incubated for 24 hrs by fluorescent microscopy; format: functional, cell-based
HL-60 [34] = experiment: Induction of Bid protein cleavage in human HL60 cells at 30 uM incubated for 24 hrs by Western blotting method; format: functional, cell-based; in short: as §6
PBMC [35] = experiment: Cytotoxicity against human proliferating PBMCs up to 30 uM; format: cell-based; in short: as §7
HL-60 [36] = experiment: Cytotoxicity against human HL60 cells at 100 uM after 72 hrs by MTT assay
HL-60 [37] = experiment: Induction of procaspase-9 cleavage in human HL60 cells at 30 uM incubated for 24 hrs by immunoblotting method; format: functional, cell-based; in short: as §6
HL-60 [38] = experiment: Cytotoxicity against human HL60 cells up to 30 uM after 72 hrs by MTT assay; format: functional, cell-based
HL-60 [39] = experiment: Cell cycle arrest in human HL60 cells assessed as accumulation at G1 phase at 30 uM incubated for 24 hrs by flow cytometry (reference value: 48 +/- 1.6%); format: functional
HL-60 [40] = experiment: Induction of procaspase-7 processing in human HL60 cells at 30 uM incubated for 24 hrs by immunoblotting method; format: functional, cell-based; in short: as §6
HL-60 [41] = experiment: Cell cycle arrest in human HL60 cells assessed as accumulation at S phase at 30 uM incubated for 24 hrs by flow cytometry (reference value: 16.7 +/- 0.5%); format: functional
HL-60 [42] = experiment: Induction of procaspase-8 hydrolysis in human HL60 cells at 30 uM incubated for 24 hrs by immunoblotting method; format: functional, cell-based; in short: as §6

COC(=O)c1c(C)c(C)cc2c(=O)cc(-c3ccccc3Cl)oc12
Activity (HL-60 [1]): Active | Activity (HL-60 [2]): Active | Activity (HL-60 [3]): inactive | Activity [4]: inactive | Activity (HL-60 [5]): 13.5% | Activity [6]: Active | Activity [7]: Active | Activity (HL-60 [8]): Active | Activity (HL-60 [9]): Active | Activity [10]: Active | Activity (HL-60 [11]): 28.1% | IC50 (HL-60 [12]): 9.3 µM | Activity (HL-60 [13]): 54.9% | Activity (HL-60 [14]): inactive | Activity (HL-60 [15]): 30.6% | Activity [16]: inactive | Activity (HL-60 [17]): 32% | Activity (HL-60 [18]): Active | Activity (HL-60 [19]): Active | Activity (HL-60 [20]): 16.7% | Activity (HL-60 [21]): inactive | Activity (HL-60 [22]): 22.9% | Activity (HL-60 [23]): Active | Activity [24]: Active | Activity (HL-60 [25]): Active | Activity [26]: Active | Activity (HL-60 [27]): Active | Activity (PBMC [28]): Non-toxic | Activity (HL-60 [29]): 6.3% | IC50 [30]: 70.7 µM | Activity (HL-60 [31]): inactive | Activity (HL-60 [32]): Active | Activity (HL-60 [33]): Active | Activity (HL-60 [34]): Active | Activity (PBMC [35]): Non-toxic | Activity (HL-60 [36]): Active | Activity (HL-60 [37]): Active | Activity (HL-60 [38]): Active | Activity (HL-60 [39]): 47.2% | Activity (HL-60 [40]): Active | Activity (HL-60 [41]): 7.8% | Activity (HL-60 [42]): Active
